Reference: paper PMC9594912 (International Journal of Nanomedicine, 2022)

What was measured:
BCRP [1] = target: T1, BCRP (Homo sapiens, UniProt Q9UNQ0); experiment: Caco-2 transport with BCRP inhibitor Res; format: in vitro ADME; conditions: Res 50 μmol/L; increase taken to indicate a substrate of BCRP
T1 sequence (Q9UNQ0 1-655): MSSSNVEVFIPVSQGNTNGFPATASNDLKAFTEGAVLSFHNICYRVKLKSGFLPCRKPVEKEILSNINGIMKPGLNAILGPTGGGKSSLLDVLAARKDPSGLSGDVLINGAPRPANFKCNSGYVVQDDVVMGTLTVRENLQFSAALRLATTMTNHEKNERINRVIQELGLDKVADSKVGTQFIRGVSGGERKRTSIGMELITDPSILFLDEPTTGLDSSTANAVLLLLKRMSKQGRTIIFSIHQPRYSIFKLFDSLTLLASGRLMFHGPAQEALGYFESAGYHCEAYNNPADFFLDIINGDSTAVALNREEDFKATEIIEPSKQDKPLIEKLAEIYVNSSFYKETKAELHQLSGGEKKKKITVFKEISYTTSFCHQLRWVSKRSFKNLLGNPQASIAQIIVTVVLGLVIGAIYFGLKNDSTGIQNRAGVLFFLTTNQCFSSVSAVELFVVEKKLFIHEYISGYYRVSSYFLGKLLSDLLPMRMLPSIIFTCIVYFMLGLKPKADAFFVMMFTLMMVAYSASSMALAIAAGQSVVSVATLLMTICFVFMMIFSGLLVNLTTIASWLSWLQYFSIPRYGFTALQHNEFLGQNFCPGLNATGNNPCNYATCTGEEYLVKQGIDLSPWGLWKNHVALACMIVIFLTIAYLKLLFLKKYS
Method in brief: (§1)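 Bidirectional transport across 21-day Caco-2 monolayers (TEER >300 Ω·cm2) in pH 7.4 HBSS. Free or liposomal test compound at 2.5, 5, 10 μg/mL, with efflux inhibitor added: verapamil 100 μmol/L (P-gp), indomethacin 200 μmol/L (MRP2) or reserpine 50 μmol/L (BCRP). Receiver sampled at 30–180 min with replacement. Triplicate runs; Papp from ΔQ/Δt, area and C0.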

[2] = Transport study in Caco-2 cell monolayer; format: in vitro ADME; conditions: human, Caco-2, pH 7.4
Method in brief: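 Caco-2 cells grown in α-MEM with 20% FBS, 1% NEAA, 4 mM glutamine and pen/strep. Seeded on transwells and cultured 21 days; monolayers with TEER >300 Ω·cm2 used. In pH 7.4 HBSS, free or liposomal test compound (2.5, 5, 10 μg/mL) added apically (A→B) or basolaterally (B→A). Receiver sampled at 30–180 min with replacement. Triplicate runs; Papp from ΔQ/Δt, area and C0; efflux ratio derived.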

[3] = test system: RAW264.7 macrophages stimulated by LPS; experiment: NO release and ELISA of TNF-α, IL-6 and IL-10 in LPS-stimulated RAW264.7; format: cell-based, mouse; conditions: LPS 1 µg/mL, paeonol 5 μg/mL, Pae-Lips 2.5, 5, 10 μg/mL
Method in brief: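 RAW264.7 cells (DMEM, 20% FBS, 37°C, 5% CO2) seeded at 15,000/well and grown 24 h. Pretreated 2 h with free test compound (5 μg/mL final) or liposomes (2.5, 5, 10 μg/mL final). Then stimulated with LPS 1 µg/mL final (unstimulated control kept) for 20 h. Supernatant NO measured by kit; IL-6, TNF-α and IL-10 by ELISA.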

P-gp [4] = experiment: SPIP with P-gp inhibitor verapamil; conditions: Ver 100 μmol/L; increase taken to indicate a substrate of P-gp
MRP2 [5] = target: MRP2 (Rattus norvegicus, UniProt Q63120); experiment: SPIP with MRP2 inhibitor indomethacin; format: in vivo, rats; conditions: Indo 200 μmol/L; increase taken to indicate a substrate of MRP2
MRP2 (Rattus norvegicus, UniProt Q63120), sequence (Q63120 whole entry): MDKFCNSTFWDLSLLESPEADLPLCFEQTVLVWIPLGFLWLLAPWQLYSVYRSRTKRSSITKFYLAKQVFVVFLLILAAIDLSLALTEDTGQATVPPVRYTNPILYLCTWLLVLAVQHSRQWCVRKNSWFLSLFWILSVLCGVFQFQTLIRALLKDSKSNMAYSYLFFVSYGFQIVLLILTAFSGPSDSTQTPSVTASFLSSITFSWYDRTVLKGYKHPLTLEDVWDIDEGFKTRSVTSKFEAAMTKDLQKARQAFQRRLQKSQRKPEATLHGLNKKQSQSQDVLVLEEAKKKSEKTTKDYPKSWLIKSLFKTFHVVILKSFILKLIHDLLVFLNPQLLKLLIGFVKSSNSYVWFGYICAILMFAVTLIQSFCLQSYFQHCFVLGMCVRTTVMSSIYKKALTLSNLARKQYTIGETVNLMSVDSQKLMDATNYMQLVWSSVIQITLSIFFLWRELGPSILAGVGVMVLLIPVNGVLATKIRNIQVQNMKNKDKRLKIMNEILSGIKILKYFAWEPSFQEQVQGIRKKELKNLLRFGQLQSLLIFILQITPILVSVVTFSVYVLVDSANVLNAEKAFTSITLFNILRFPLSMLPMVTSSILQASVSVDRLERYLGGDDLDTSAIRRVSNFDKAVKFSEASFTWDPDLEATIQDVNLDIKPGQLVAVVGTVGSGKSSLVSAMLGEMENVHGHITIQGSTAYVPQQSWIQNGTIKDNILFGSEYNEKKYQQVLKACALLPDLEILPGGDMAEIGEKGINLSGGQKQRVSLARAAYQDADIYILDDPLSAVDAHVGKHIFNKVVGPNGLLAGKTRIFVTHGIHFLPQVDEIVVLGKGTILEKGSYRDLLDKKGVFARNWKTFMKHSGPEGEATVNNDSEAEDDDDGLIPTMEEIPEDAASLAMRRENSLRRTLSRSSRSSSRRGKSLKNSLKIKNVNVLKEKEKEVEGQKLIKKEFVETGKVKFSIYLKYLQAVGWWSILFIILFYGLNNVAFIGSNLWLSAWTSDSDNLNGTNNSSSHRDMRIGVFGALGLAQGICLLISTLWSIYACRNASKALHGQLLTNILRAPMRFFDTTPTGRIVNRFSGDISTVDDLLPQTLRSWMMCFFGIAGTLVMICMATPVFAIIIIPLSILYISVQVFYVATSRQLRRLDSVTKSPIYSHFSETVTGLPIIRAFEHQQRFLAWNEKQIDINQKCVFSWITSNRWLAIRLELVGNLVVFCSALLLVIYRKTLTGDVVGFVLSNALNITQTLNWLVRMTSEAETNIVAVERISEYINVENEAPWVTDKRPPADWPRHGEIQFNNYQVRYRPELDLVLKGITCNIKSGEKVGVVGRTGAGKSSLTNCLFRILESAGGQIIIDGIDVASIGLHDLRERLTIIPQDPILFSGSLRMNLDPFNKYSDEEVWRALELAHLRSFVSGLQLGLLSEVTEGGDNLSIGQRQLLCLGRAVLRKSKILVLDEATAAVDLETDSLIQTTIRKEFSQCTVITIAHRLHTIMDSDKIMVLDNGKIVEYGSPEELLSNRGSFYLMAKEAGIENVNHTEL

MRP2 [6] = target: MRP2 (Homo sapiens, UniProt Q92887); experiment: Caco-2 transport with MRP2 inhibitor Indo; format: in vitro ADME; conditions: Indo 200 μmol/L; increase taken to indicate a substrate of MRP2
MRP2 (Homo sapiens, UniProt Q92887), sequence (Q92887 whole entry): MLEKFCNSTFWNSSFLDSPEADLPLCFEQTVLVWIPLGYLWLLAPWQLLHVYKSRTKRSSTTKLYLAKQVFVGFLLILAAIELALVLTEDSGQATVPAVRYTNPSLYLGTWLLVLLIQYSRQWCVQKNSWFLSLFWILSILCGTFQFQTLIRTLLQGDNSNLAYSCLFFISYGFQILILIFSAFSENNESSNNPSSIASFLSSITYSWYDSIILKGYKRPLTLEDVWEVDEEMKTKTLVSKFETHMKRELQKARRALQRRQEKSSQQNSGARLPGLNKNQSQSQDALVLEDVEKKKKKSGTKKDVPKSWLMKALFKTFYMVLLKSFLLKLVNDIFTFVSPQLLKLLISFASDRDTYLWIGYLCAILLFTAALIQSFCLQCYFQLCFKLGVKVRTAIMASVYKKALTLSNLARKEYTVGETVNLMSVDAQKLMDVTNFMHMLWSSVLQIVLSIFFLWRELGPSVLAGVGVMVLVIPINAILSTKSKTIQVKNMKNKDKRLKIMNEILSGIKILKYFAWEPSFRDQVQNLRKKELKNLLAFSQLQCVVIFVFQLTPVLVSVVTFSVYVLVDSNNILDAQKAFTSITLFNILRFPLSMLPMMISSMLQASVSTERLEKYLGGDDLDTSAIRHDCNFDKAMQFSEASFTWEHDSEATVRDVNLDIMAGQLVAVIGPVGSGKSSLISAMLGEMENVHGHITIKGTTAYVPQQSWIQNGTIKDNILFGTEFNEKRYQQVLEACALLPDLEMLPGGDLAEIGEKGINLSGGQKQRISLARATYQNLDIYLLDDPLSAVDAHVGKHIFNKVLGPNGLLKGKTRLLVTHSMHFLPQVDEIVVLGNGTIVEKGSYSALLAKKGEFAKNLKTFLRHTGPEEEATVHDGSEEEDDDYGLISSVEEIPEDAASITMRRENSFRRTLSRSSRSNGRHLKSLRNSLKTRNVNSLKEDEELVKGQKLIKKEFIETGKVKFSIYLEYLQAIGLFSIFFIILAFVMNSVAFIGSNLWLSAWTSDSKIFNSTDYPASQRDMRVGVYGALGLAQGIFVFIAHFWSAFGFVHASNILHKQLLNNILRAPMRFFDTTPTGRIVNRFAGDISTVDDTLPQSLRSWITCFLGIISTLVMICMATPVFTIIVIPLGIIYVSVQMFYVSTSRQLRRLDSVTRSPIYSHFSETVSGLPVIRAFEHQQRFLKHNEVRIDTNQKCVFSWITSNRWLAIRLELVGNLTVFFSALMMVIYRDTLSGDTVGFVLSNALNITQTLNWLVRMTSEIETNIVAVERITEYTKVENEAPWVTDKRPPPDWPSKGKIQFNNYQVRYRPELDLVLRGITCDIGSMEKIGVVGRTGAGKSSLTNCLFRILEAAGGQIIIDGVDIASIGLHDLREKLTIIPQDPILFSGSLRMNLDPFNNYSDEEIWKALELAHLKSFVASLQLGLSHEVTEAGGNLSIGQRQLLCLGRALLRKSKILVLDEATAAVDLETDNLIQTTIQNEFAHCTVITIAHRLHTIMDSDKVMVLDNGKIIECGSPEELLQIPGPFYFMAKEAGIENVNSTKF
Method in brief: as §1

BCRP [7] = target: T2, BCRP (Rattus norvegicus, UniProt Q80W57); experiment: SPIP with BCRP inhibitor reserpine; format: in vivo, rats; conditions: Res 50 μmol/L; increase taken to indicate a substrate of BCRP
T2 sequence (Q80W57 1-657): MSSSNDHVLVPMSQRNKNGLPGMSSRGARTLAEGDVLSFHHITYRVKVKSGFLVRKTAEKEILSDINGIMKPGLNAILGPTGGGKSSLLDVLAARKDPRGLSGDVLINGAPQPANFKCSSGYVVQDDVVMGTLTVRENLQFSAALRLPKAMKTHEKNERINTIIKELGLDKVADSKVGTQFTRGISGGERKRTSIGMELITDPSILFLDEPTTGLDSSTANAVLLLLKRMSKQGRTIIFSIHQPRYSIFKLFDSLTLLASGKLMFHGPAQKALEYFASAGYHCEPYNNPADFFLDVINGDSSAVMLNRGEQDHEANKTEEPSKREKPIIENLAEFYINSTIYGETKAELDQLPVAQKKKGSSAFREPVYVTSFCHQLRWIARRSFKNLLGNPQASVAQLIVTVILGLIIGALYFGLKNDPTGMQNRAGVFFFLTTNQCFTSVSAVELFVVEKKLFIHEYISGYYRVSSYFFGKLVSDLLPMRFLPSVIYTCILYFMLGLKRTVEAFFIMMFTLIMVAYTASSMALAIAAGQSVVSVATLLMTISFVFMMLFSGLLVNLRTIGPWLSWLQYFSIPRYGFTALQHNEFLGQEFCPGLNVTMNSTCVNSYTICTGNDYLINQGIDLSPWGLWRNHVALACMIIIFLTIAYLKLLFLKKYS

P-gp [8] = target: P-gp (Homo sapiens, UniProt P08183); experiment: Caco-2 transport with P-gp inhibitor Ver; format: in vitro ADME; conditions: Ver 100 μmol/L; increase taken to indicate a substrate of P-gp
P-gp (Homo sapiens, UniProt P08183), sequence (P08183 whole entry): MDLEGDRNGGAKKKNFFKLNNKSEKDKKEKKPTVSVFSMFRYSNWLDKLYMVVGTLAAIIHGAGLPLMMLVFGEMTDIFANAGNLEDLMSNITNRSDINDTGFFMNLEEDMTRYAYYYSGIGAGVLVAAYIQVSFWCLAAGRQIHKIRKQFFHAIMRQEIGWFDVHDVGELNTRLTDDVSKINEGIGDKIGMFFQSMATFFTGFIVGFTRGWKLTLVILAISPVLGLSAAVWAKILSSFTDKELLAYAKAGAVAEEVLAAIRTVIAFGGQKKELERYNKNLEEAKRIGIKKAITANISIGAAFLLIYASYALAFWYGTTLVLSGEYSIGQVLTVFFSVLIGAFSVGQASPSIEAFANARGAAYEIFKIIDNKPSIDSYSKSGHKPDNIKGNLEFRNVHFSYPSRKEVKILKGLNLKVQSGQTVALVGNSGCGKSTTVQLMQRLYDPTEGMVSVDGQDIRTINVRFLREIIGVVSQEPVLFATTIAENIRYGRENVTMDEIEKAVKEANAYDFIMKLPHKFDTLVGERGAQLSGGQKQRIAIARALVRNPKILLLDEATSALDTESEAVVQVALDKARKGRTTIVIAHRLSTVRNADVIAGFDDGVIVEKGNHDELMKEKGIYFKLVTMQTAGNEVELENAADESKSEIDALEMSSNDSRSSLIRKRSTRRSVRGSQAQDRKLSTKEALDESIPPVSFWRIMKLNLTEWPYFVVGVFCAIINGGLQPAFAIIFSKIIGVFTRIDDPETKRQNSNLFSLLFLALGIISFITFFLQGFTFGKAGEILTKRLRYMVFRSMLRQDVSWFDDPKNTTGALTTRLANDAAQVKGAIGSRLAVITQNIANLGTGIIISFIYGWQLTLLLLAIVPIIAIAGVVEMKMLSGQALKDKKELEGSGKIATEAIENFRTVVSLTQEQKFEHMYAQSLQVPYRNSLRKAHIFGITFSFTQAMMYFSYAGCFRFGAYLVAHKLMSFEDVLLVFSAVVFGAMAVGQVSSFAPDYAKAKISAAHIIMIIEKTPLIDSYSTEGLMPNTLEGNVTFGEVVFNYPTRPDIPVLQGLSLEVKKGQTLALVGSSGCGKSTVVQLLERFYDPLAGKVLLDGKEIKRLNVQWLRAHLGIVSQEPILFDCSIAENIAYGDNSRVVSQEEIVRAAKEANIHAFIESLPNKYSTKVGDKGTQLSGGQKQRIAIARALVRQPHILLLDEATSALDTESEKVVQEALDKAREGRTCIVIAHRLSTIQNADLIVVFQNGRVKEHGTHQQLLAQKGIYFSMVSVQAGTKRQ
Method in brief: as §1

In vitro drug release = format: physicochemical; conditions: PBS (pH 7.4), 24 hours, 37°C
Method in brief: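 Dialysis bags holding 2 mL of free suspension or liposomes with equal drug content. Immersed in 60 mL PBS pH 7.4, SGF or SIF, each with 0.5% Tween-80, shaken at 37°C, 100 rpm. 1 mL withdrawn at intervals and replaced with fresh medium. Drug quantified by HPLC (C18, methanol:water 80:20, 254 nm). Cumulative release % calculated with sampling correction, then fitted to kinetic models.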

[9] = test system: intestinal segments (duodenum, jejunum, ileum and colon); experiment: In situ single-pass intestinal perfusion; format: in vivo, rats; conditions: 125, 250, 500 μg/mL; taken to indicate passive diffusion
[10] = RAW264.7 cell viability, MTT assay; format: cell-based; conditions: mouse, RAW 264.7 macrophages
Method in brief: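 Log-phase RAW264.7 macrophages seeded at 10,000/well in 96-well plates and grown 24 h. Treated for 24 h with graded concentrations of free or liposomal test compound, 6 replicate wells per group. Then 0.5% MTT added for 4 h, formazan dissolved in DMSO, absorbance read at 490 nm.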

Caco-2 cells = experiment: Caco-2 cell viability, MTT assay; format: cell-based, human
Method in brief: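 Caco-2 cells seeded at 10,000/well in 96-well plates and grown 24 h at 37°C, 5% CO2. Exposed to increasing concentrations of free or liposomal test compound for 4 h, with α-MEM as negative control. Then 0.5% MTT added for 4 h at 37°C, formazan dissolved in DMSO, A490 read. Viability expressed as percent of control.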

UC induced by DSS = experiment: DSS colitis: histological examination of colon; format: in vivo, Balb/c mice; conditions: SASP 500 mg/kg; Pae-Lips-H 400 mg/kg
Method in brief: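 Male Balb/c mice (10 weeks, n = 6/group) given 3% (w/v) DSS in drinking water for 7 days. Dosed by gavage twice daily, suspended in 0.5% CMC-Na. Distal colon (~2 cm) fixed in 10% formaldehyde and HE-stained. Scored for mucosal inflammation severity, lesion extent and crypt damage.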

## COc1ccc(C(C)=O)c(O)c1 [Paeonol, 2’-hydroxy-4’-methoxyacetophenone]
BCRP [1]
  Papp value (AP-BL) with Res: significantly increased
[2]
  Papp A→B at 180 min, 2.5 μg/mL: 3.25 ± 0.32 ×10⁻⁶ cm/s
  Papp A→B at 180 min, 5 μg/mL: 3.62 ± 0.13 ×10⁻⁶ cm/s
  Papp A→B at 180 min, 10 μg/mL: 3.65 ± 0.52 ×10⁻⁶ cm/s
  Papp B→A at 180 min, 2.5 μg/mL: 4.17 ± 0.22 ×10⁻⁶ cm/s
  Papp B→A at 180 min, 5 μg/mL: 5.19 ± 0.3 ×10⁻⁶ cm/s
  Papp B→A at 180 min, 10 μg/mL: 5.32 ± 0.67 ×10⁻⁶ cm/s
[3]
  IL-10 level vs LPS group: increased
[3]; p < 0.05
  IL-6 level vs LPS group: decreased
  NO level vs LPS group: decreased
  TNF-α level vs LPS group: decreased
P-gp [4]
  Papp in each intestinal segment after adding Ver: significantly increased
MRP2 [5]
  Papp in each intestinal segment after adding Indo: significantly increased
MRP2 [6]
  Papp value (AP-BL) with Indo: significantly increased
BCRP [7]
  Papp in each intestinal segment after adding Res: significantly increased
P-gp [8]
  Papp value (AP-BL) with Ver: significantly increased
In vitro drug release
  cumulative release percentage (P%): 36.05 ± 2.94%
[9]
  Papp values at different concentrations: no significant difference
[10]
  viability at 24 h, 5 μg/mL: > 80%
Caco-2 cells; concentration exceeds 10 μg/mL
  Caco-2 cell viability: significantly reduced
Caco-2 cells; within 10 μg/mL, 4 hours
  survival rate of Caco-2 cells: greater than 90%

## O=C(O)c1cc(/N=N/c2ccc(S(=O)(=O)Nc3ccccn3)cc2)ccc1O [SASP]
UC induced by DSS
  colon histopathology finding: no obvious lesions
